According to ChEMBL document CHEMBL4725242, “Discovery of GS-9688 (Selgantolimod) as a Potent and Selective Oral Toll-Like Receptor 8 Agonist for the Treatment of Chronic Hepatitis B” (J Med Chem, 2020):
Calls of active or inactive are those of the source.

Experiments:
[1] = Cmax in Beagle dog at 0.5 mg/kg, po administered via gavage by HPLC-MS analysis; assay type: ADME, organism-based, Canis lupus familiaris; design: route oral, dose 0.5 mg/kg; conditions: in vivo
Procedure, shortened: (§1)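 Oral dosing in 2% ethanol/40% PEG 300/58% 0.01N HCl: Sprague Dawley rats 5 mg/kg, beagle dogs 0.5 mg/kg, cynomolgus monkeys 3 mg/kg.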

[2] = molecular target: T1, C-type lectin domain family 4 member E (Homo sapiens) (UniProt Q9ULY5); test: Agonist activity at human Mincle receptor up to 10 uM; conditions: dose microM <=10
T1 sequence (whole entry): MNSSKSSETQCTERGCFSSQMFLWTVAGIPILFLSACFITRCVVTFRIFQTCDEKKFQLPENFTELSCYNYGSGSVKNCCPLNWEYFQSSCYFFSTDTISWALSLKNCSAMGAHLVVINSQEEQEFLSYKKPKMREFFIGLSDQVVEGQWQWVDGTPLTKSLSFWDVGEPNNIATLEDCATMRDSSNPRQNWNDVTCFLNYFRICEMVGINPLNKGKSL

[3] = Immunomodulatory activity in human primary hepatocytes infected with HBV assessed as stimulation of CD8+T cell response to virus by measuring decrease in HBV DNA production treated with media from PBMC stimulated with 10 nM compound for 10 days relative to control; assay type: functional; design: scale not given: the % may be the effect or the level left; conditions: time 10 day
[4] = Drug excretion in bile duct-cannulated Sprague-Dawley rat bile; assay type: ADME; conditions: in vivo
[5] = Immunomodulatory activity in human primary hepatocytes infected with HBV assessed as stimulation of CD8+T cell response to virus by measuring decrease in HBeAg production treated with media from PBMC stimulated with 10 nM compound for 10 days relative to control; assay type: functional; design: scale not given: the % may be the effect or the level left; conditions: time 10 day
[6] = molecular target: T2, Toll-like receptor 9 (Homo sapiens) (UniProt Q9NR96); test: Agonist activity at human TLR9 expressed in HEK293 cells assessed as increase in NF-kappaB activation up to 10 uM incubated for 18 hrs by quanti-blue SEAP reporter gene assay; assay type: cell-based; conditions: dose microM <=10, time […]
T2 sequence (whole entry): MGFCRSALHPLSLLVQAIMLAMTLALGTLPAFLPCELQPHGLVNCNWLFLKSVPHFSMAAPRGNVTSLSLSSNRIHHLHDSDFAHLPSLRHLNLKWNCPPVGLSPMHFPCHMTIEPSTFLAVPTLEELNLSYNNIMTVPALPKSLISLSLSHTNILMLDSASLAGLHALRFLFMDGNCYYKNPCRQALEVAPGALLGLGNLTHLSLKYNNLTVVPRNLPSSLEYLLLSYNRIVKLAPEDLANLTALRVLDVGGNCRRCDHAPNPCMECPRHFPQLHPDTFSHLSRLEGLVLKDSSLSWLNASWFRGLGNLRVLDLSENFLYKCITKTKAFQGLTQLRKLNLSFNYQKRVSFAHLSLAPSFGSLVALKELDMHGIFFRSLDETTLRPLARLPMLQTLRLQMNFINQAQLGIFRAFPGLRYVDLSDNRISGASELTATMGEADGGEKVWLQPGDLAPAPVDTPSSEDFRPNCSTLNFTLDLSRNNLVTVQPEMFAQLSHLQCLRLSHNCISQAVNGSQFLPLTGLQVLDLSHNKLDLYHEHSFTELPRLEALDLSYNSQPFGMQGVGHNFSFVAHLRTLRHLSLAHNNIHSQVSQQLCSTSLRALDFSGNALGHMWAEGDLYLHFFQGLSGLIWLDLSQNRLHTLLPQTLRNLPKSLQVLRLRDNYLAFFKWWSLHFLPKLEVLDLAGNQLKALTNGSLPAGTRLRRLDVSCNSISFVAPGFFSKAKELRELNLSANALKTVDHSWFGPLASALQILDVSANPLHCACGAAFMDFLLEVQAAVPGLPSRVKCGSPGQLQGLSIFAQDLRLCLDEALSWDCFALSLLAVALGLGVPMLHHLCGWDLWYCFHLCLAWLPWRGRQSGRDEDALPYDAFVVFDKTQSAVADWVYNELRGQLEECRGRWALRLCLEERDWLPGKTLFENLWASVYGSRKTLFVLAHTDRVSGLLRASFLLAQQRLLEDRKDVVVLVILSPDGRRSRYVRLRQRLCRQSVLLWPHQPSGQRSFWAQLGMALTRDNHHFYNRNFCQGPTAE
Procedure, shortened: (§2)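 HEK293 cells stably expressing individual human TLRs or other innate immune receptors, used as reporter gene assays. Minimum effective concentration defined as the level giving a 3-fold rise over background.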

[7] = AUC (infinity) in Sprague-Dawley rat at 5 mg/kg, po administered via gavage by HPLC-MS analysis; assay type: ADME, organism-based; design: time infinity, route oral, dose 5 mg/kg; conditions: in vivo; procedure, shortened: as §1
[8] = Immunomodulatory activity in human primary hepatocytes infected with HBV assessed as stimulation of CD8+T cell response to virus by measuring decrease in HBV RNA production treated with media from PBMC stimulated with 10 nM compound for 10 days by PCR analysis relative to control; assay type: functional; design: scale not given: the % may be the effect or the level left; conditions: time 10 day
[9] = Dissociation constant, pKa of the compound; assay type: physicochemical
[10] = Drug metabolism in human hepatocytes assessed as glucuronidation; assay type: ADME, cell-based, Hepatocyte
[11] = molecular target: Toll-like receptor 4 (Homo sapiens) (UniProt O00206); test: Agonist activity at human TLR4 expressed in HEK293 cells assessed as increase in NF-kappaB activation up to 10 uM incubated for 24 hrs by quanti-blue SEAP reporter gene assay; assay type: cell-based; conditions: dose microM <=10, time 24.0 hrs; procedure, shortened: as §2
[12] = Half life in cynomolgus monkey at 0.1 mg/kg, iv administered as 30 mins infusion by HPLC-MS analysis; assay type: ADME, organism-based, Macaca fascicularis; conditions: in vivo
Procedure, shortened: (§3)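 30-min intravenous infusion: Sprague Dawley rats 1 mg/kg, beagle dogs 0.25 mg/kg, cynomolgus monkeys 0.1 mg/kg; n = 3 per species, reported as mean ± SD.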

[13] = Cmax in cynomolgus monkey at 3 mg/kg, po administered via gavage by HPLC-MS analysis; assay type: ADME, organism-based, Macaca fascicularis; design: route oral, dose 3 mg/kg; conditions: in vivo; procedure, shortened: as §1
[14] = Drug metabolism in human hepatocytes assessed as core oxidation; assay type: ADME, cell-based, Hepatocyte
[15] = molecular target: T3, C-type lectin domain family 7 member A (Homo sapiens) (UniProt Q9BXN2); test: Agonist activity at human Dectin1a expressed in HEK293 cells assessed as increase in NF-kappaB activation up to 10 uM incubated for 24 hrs by quanti-blue SEAP reporter gene assay; assay type: cell-based; conditions: dose microM <=10, time 24.0 hrs; procedure, shortened: as §2
T3 sequence (whole entry): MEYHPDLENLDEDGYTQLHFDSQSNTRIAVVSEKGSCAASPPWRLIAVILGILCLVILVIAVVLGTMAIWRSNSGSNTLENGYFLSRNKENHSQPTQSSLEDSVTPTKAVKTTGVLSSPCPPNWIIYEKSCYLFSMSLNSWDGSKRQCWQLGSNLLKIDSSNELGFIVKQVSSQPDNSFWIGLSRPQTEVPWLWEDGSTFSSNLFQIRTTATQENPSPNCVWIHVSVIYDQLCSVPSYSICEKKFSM

[16] = molecular target: Toll-like receptor 5 (Homo sapiens) (UniProt O60602); test: Agonist activity at human TLR5 expressed in HEK293 cells assessed as increase in NF-kappaB activation up to 10 uM incubated for 24 hrs by quanti-blue SEAP reporter gene assay; assay type: cell-based; conditions: dose microM <=10, time 24.0 hrs; procedure, shortened: as §2
[17] = Volume of distribution at steady state in cynomolgus monkey at 0.1 mg/kg, iv administered as 30 mins infusion by HPLC-MS analysis; assay type: ADME, organism-based, Macaca fascicularis; conditions: in vivo, read-out: Vdss; procedure, shortened: as §3
[18] = Drug metabolism in human hepatocytes assessed as hydroxyl oxidation to the acid; assay type: ADME, cell-based, Hepatocyte
[19] = Apparent permeability across basolateral to apical side in human Caco2 cells measured after 1 to 2 hrs by LC-MS/MS analysis; conditions: Caco-2

Toll-like receptor 4 (Homo sapiens), sequence (O00206 whole entry, the tested form may be a part): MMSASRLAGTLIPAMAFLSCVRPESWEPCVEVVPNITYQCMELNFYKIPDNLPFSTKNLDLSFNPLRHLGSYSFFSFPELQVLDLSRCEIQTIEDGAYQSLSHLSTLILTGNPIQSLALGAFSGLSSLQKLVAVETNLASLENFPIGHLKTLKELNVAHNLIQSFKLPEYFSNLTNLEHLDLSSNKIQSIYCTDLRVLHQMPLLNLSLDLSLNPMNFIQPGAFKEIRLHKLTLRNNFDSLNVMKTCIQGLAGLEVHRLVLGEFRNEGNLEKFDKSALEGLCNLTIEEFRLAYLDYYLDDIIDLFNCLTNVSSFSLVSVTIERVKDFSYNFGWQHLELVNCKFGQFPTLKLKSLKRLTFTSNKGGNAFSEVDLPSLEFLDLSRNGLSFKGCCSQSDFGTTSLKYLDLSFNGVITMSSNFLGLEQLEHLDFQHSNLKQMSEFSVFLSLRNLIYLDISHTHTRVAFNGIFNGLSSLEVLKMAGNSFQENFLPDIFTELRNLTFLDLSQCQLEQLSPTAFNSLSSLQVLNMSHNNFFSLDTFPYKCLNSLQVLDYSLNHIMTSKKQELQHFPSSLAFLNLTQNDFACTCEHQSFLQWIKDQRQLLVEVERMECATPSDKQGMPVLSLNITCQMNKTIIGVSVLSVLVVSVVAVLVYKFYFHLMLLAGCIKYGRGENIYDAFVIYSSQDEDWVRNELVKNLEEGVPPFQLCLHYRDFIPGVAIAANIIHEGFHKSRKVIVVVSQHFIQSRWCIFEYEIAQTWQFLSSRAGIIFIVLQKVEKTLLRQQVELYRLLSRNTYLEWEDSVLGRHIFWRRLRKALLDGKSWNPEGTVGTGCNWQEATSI
Toll-like receptor 5 (Homo sapiens), sequence (O60602 whole entry, the tested form may be a part): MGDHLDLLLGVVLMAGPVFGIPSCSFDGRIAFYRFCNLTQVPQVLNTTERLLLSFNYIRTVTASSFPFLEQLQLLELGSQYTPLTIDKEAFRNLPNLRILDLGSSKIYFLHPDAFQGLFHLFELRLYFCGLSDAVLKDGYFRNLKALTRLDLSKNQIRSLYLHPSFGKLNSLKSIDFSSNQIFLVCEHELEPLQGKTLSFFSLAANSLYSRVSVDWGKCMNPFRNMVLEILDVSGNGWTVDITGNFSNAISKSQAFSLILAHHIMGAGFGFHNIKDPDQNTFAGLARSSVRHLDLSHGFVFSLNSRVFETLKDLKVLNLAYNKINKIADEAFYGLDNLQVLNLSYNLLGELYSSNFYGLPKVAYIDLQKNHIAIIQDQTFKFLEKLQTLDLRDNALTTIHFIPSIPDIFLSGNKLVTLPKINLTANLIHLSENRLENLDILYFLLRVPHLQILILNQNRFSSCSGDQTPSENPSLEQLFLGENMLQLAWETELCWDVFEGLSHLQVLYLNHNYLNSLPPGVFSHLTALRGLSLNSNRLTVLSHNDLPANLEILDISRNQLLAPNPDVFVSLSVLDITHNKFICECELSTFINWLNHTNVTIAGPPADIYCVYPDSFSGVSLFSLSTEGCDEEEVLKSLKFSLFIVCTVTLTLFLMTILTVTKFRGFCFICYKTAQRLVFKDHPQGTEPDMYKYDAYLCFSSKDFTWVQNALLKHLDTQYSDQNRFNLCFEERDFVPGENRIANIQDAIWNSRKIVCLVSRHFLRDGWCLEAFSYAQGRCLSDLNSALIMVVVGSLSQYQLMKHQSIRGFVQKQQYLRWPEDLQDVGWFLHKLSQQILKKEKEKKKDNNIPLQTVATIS

## CCCC[C@](C)(CO)Nc1nc(N)nc2cc(F)cnc12 [SELGANTOLIMOD]
[1]
  Cmax: 9.7 nM
[2]
  Activity: inactive
[3]
  Activity: >50%
[4]
  Drug excretion: Active
[5]
  Activity: >50%
[6]
  Activity: inactive
[7]
  AUC(0-inf): 0.827 µM·h
[8]
  Activity: >50%
[9]
  pKa: 6.3
[10]
  Drug metabolism: Metabolite_Detected
[11]
  Activity: inactive
[12]
  half-life: 40.2 min
[13]
  Cmax: 1.2 nM
[14]
  Drug metabolism: Metabolite_Notdetected
[15]
  Activity: inactive
[16]
  Activity: inactive
[17]
  Vd: 2.1 L/kg
[18]
  Drug metabolism: Metabolite_Detected
[19]
  Papp B→A: 11 ×10⁻⁶ cm/s
